Values after ≈ are worked out from the molar mass of the structure shown. Read-outs that look alike come from different tables or passages of the source.
Tests used:
[1] = Measurement of solubility; type: physicochemical; conditions: thermodynamic from solid
Outline: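 Solid added to solvent to supersaturation and shaken 24 h at room temperature, then centrifuged and filtered. Aqueous supernatants were quantified by reversed-phase HPLC against a standard curve prepared in methanol. For organic solvents, the dissolved solid was weighed after removing solvent under reduced pressure.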

[2] = test system: various P. falciparum strains; test: Parasites growth inhibition on the panel of various P. falciparum strains; type: cell-based, Plasmodium falciparum; conditions: all strains of Table 2
Outline: (§1)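 P. falciparum grown in type O human red cells in RPMI 1640 with Albumax I, hypoxanthine, bicarbonate, 15 mmol/L HEPES and gentamycin, under 5% O₂/5% CO₂/90% N₂. Synchronised with alanine/HEPES or 5% sorbitol. Mid-ring parasites (0.5% parasitemia, 2% hematocrit) exposed to serially diluted test compound in triplicate for 72 h at 37 °C.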

[3] = test system: P. falciparum strain Fab9; test: Parasites growth inhibition assay, strain Fab9; type: cell-based; conditions: Plasmodium falciparum
Outline: as §1

[4] = test system: wildtype (WT) D10 parasites; test: Parasites growth inhibition assay, wildtype D10 strain; type: cell-based; conditions: Plasmodium falciparum
Outline: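 Wildtype D10 or yDHOD-transgenic D10 parasites were challenged with test compound with or without 50 nmol/L proguanil. Growth inhibition used SYBR Green I: mid-ring cultures at 0.5% parasitemia and 2% hematocrit, in triplicate, for 72 h at 37 °C under 5% O₂/5% CO₂. Plates were freeze-thawed and lysed with SYBR Green I buffer, and fluorescence read at 485/538 nm. EC50 by nonlinear regression.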

P. falciparum strain C2A = test: Parasites growth inhibition assay, strain C2A; type: cell-based; conditions: Plasmodium falciparum
Outline: as §1

P. falciparum strain Dd2 = test: Parasites growth inhibition assay, strain Dd2; type: cell-based; conditions: Plasmodium falciparum
Outline: as §1

[5] = test system: P. falciparum strain PC26; test: Parasites growth inhibition assay, strain PC26; type: cell-based; conditions: Plasmodium falciparum
Outline: as §1

[6] = test system: Plasmodium yoelii-infected mouse models; test: In vivo efficacy study on P. yoelii-infected mice; conditions: once a day for 4 days
Outline: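 Female BALB/c mice (25 g, 6–8 weeks), specific pathogen-free, five per group. Infected intraperitoneally with about 1×10⁶ P. yoelii-infected red cells on Day 0, then randomised. Test compound in aqueous 5% DMSO / 18% PEGylated castor oil given intraperitoneally once daily for 4 days from Day 1. Chloroquine and DMSO groups included. Parasitemia by Giemsa-stained smear microscopy; survival followed, with CO₂ euthanasia at distress. Mean ± SD, n = 5.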

[7] = target: T1, PF12 bc1 complex (PF11 changes plus Y279S) (Saccharomyces cerevisiae, UniProt P00163, C133V/C134L/F296L/H141Y/I299L/L275F/M295V/R283K/V135P/Y136W/Y279S); test: Decylubiquinol-cytochrome c reductase activity, yeast bc1 mutant PF12; type: biochemical
HepG2 cells = test: Cytotoxicity assay; type: cell-based, Human; conditions: CC50 / EC50 on 3D7
Outline: (§2)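 HepG2 cells in DMEM with 10% FBS and penicillin-streptomycin, seeded at 6,000/well and attached overnight at 37 °C, 5% CO₂. Test compound in DMSO diluted into medium and added; 24 h incubation. CCK-8 added for 2–4 h, then absorbance read at 450 nm. CC50 (reported as EC50) from nonlinear logistic regression. SI is CC50 over 3D7 EC50.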

Cytotoxicity assay = type: cell-based, Human; conditions: human, HepG2 cells
Outline: as §2

Pfbc1 = target: T2, Pfbc1 (Plasmodium falciparum, UniProt Q02768); test: Decylubiquinol-cytochrome c reductase activity of Pfbc1; type: biochemical, P. falciparum
T2 sequence (Q02768 1-376): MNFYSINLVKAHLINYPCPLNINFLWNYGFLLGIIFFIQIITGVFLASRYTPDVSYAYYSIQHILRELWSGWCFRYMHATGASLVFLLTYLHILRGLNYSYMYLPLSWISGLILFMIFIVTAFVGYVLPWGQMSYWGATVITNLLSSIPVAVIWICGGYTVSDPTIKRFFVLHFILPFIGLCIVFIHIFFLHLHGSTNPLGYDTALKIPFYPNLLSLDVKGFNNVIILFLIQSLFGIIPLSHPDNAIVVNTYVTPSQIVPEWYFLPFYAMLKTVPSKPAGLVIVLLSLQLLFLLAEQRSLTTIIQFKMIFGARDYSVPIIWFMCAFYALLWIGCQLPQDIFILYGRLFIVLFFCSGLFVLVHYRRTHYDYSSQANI

[8] = target: PFQi4 bc1 complex with P. falciparum-like modifications in the Qi-site (Saccharomyces cerevisiae, UniProt P00163, A191L/F225L/I17L/I195F/I226L/L198I/L40F/M221F/Q22C/S20Y/S34F/V41F/Y16H); test: Decylubiquinol-cytochrome c reductase activity, yeast bc1 mutant PFQi4; type: biochemical
Outline: (§3)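 Yeast cytochrome b mutants carry P. falciparum-like substitutions and are otherwise isogenic. Mitochondria from mid-log YPGal cultures were made via zymolyase protoplasts, osmotic shock and differential centrifugation; bc1 content came from dithionite-reduced spectra. Assay at room temperature: 20 µmol/L cytochrome c in 10 mmol/L potassium phosphate pH 7, 0.01% lauryl-maltoside, 1 mmol/L KCN. bc1 was 6 nmol/L (wildtype) or 20 nmol/L (mutants), started with 40 µmol/L decylubiquinol.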

[9] = target: T3, wildtype yeast bc1 complex (Saccharomyces cerevisiae, UniProt P00163); test: Decylubiquinol-cytochrome c reductase activity, wildtype yeast bc1; type: biochemical; conditions: at 10 μmol/L, data not shown
Outline: as §3

P. falciparum strain 803 = test: Parasites growth inhibition assay, strain 803; type: cell-based; conditions: Plasmodium falciparum
Outline: as §1

P. falciparum strain GB4 = test: Parasites growth inhibition assay, strain GB4; type: cell-based; conditions: Plasmodium falciparum
Outline: as §1

PfNDH2 = target: T4, PfNDH2 (Plasmodium falciparum, UniProt Q8I302); test: Enzymatic activity assay of PfNDH2; type: biochemical, P. falciparum
T4 sequence (Q8I302 1-533): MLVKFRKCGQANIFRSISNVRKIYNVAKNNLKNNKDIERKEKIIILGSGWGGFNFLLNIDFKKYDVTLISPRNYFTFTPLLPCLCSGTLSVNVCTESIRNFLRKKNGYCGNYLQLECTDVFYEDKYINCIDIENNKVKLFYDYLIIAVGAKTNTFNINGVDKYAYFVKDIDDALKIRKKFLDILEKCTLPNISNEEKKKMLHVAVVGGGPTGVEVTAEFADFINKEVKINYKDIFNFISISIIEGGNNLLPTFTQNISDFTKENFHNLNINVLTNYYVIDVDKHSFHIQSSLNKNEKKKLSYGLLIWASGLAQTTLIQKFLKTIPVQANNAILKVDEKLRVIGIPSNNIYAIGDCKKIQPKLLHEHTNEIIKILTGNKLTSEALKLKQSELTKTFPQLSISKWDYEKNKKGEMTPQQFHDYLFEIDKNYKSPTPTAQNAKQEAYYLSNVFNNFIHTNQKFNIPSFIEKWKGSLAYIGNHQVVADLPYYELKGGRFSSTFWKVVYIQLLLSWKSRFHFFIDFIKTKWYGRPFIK
Outline: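 Reaction started with enzyme; NADH decrease followed continuously at 340 nm (ε 6220 L/(mol·cm)); IC50 by nonlinear regression. Kinetics varied UQ₁ (5–100 µmol/L) or NADH (10–600 µmol/L) at several inhibitor concentrations; Lineweaver–Burk analysis.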

[10] = target: PF11 bc1 complex with P. falciparum-like modifications in the Qo-site (Saccharomyces cerevisiae, UniProt P00163, C133V/C134L/F296L/H141Y/I299L/L275F/M295V/R283K/V135P/Y136W); test: Decylubiquinol-cytochrome c reductase activity, yeast bc1 mutant PF11; type: biochemical
Outline: as §3

[11] = test system: 3D7 strain of P. falciparum; test: Parasites growth inhibition assay; type: cell-based; conditions: Plasmodium falciparum
Outline: as §1

[12] = target: T1, PF12 bc1 complex (PF11 changes plus Y279S); conditions: cited from earlier work
[13] = target: T3, wildtype yeast bc1 complex; conditions: at 1 μmol/L; cited from earlier work
[14] = test system: P. falciparum strain CP286; test: Parasites growth inhibition assay, strain CP286; type: cell-based; conditions: Plasmodium falciparum
Outline: as §1

[15] = 0.01 mol/L HCl, pH 2, simulated gastric fluid
[16] = dichloromethane, organic solvent or mixture
[17] = methanol, organic solvent or mixture

Row | SMILES | solubility at 24 h [1, 15] | solubility at 24 h [1, 16] | solubility at 24 h [1, 17] | solubility at 24 h ([1]; water) | EC50 [3] | EC50 [4] | EC50 (P. falciparum strain C2A) | EC50 (P. falciparum strain Dd2) | EC50 [5] | SI (selectivity index) (HepG2 cells) | CC50 at 24 h (Cytotoxicity assay) | EC50 (P. falciparum strain 803) | EC50 (P. falciparum strain GB4) | EC50 [11] | EC50 [14] | further results
1 | CCCN(C)Cc1cc(-c2[nH]c3cccc(F)c3c(=O)c2C)ccc1Cc1ccc(OC(F)(F)F)cc1 [RYL-581] | 0.428 mM (≈ 219 µg/mL) | 64 mM (≈ 32800 µg/mL) | 37 mM (≈ 19000 µg/mL) | 0.0136 mM (≈ 6.97 µg/mL) | 0.27 nM | 0.7 nM | 0.29 nM | 0.44 nM | 0.31 nM | >178,571 | > 10000 nM | 0.96 nM | 0.23 nM | 0.056 nM |  | EC50 values on various strains, in words [2]: sub-nanomolar; Day by which parasites were completely cleared ([6]; 3 mg/kg/d intraperitoneal): ≤ 22 days; Final survival rate ([6]; 3 mg/kg/d intraperitoneal, 5 mice): 80%; Day by which all mice were cured ([6]; 10 mg/kg/d intraperitoneal): ≤ 16 days; Survival rate ([6]; 10 mg/kg/d intraperitoneal, 5 mice): 100%; IC50 [7]: ~1000 nM; Increase of mid-point inhibitory concentration PF12 compared to PF11 [7]: three-fold; IC50 (Pfbc1): 0.51 nM; IC50 [8]: ~10000 nM; Resistance of PFQi4 bc1 complex compared to wild type [8]: increased reactivity; Inhibition of wildtype yeast bc1 complex [9]: only slight inhibition; Potency on PfNDH2 decreased as compared to RYL-552 (PfNDH2): 11 fold; IC50 (PfNDH2; IC50 PfNDH2, 200 μmol/L NADH, 100 μmol/L UQ1): 42.2 nM; Type of inhibition of PfNDH2 (Lineweaver–Burk) (PfNDH2; substrates Q (UQ1) and NADH varied): non-competitive; IC50 [10]: ~300 nM
2 | O=C1C(O)=C([C@H]2CC[C@H](c3ccc(Cl)cc3)CC2)C(=O)c2ccccc21 [Atovaquone, atovaquone, reference compound] | 0.0006 mM (≈ 0.22 µg/mL) | 29 mM (≈ 10600 µg/mL) | 29 mM (≈ 10600 µg/mL) | 0.0007 mM (≈ 0.257 µg/mL) |  |  |  |  |  |  | > 10000 nM |  |  | 0.45 nM |  | Increase of mid-point inhibitory concentration PF12 compared to PF11 [12]: > 100 fold; Inhibition of wildtype yeast bc1 complex [13]: fully inhibited
3 | CCCCCN(C)Cc1cc(-c2[nH]c3cccc(F)c3c(=O)c2C)ccc1Cc1ccc(OC(F)(F)F)cc1 [Compound 30] | 0.337 mM (≈ 182 µg/mL) | 370 mM (≈ 200000 µg/mL) | 34 mM (≈ 18400 µg/mL) | 0.0064 mM (≈ 3.46 µg/mL) |  |  |  |  |  | >16,393 | > 10000 nM |  |  | 0.61 nM |  | 
4 | CCCCCCCN(C)Cc1cc(-c2[nH]c3cccc(F)c3c(=O)c2C)ccc1Cc1ccc(OC(F)(F)F)cc1 [Compound 31] | 0.0194 mM (≈ 11 µg/mL) | 420 mM (≈ 239000 µg/mL) | 32 mM (≈ 18200 µg/mL) | 0.002 mM (≈ 1.14 µg/mL) |  |  |  |  |  | >33,333 | > 10000 nM |  |  | 0.3 nM |  | 
5 | Cc1c(-c2ccc(Cc3ccc(OC(F)(F)F)cc3)c(CN(C)C)c2)[nH]c2cccc(F)c2c1=O [Compound 24] | 0.496 mM (≈ 240 µg/mL) | 19 mM (≈ 9210 µg/mL) | 110 mM (≈ 53300 µg/mL) | 0.04 mM (≈ 19.4 µg/mL) | 6.01 nM | 3.23 nM | 1.44 nM | 2.05 nM | 3.17 nM | >4785 | > 10000 nM | 9.3 nM | 1.02 nM | 2.09 nM | 4.56 nM | 
6 | Cc1c(-c2ccc(Cc3ccc(OC(F)(F)F)cc3)c(CN3CCCC3)c2)[nH]c2cccc(F)c2c1=O [Compound 25] | 0.45 mM (≈ 230 µg/mL) | 30 mM (≈ 15300 µg/mL) | 37 mM (≈ 18900 µg/mL) | 0.0163 mM (≈ 8.32 µg/mL) | 5.33 nM | 2.32 nM | 7.01 nM | 2.18 nM | 3.3 nM | >3460 | > 10000 nM | 9.81 nM | 1.41 nM | 2.89 nM | 4.81 nM | 

Source: publication PMC8463279 (Acta Pharmaceutica Sinica. B, 2021)
